Measurements as given in ChEMBL document CHEMBL4177770, “Discovery of MK-6169, a Potent Pan-Genotype Hepatitis C Virus NS5A Inhibitor with Optimized Activity against Common Resistance-Associated Substitutions” (J Med Chem, 2018).
Changes are numbered by the printed parent chain.

How the values were obtained:
[1] = target: T1, Nonstructural protein 5A (Hepatitis C virus) (UniProt Q5L478); assay: Inhibition of NS5A in HCV genotype 1a infected in HuH7 replicon cells assessed as decrease in viral replication after 3 days by RT-PCR method; format: cell-based; details: Hepatitis C virus subtype 1a
T1 sequence (whole entry): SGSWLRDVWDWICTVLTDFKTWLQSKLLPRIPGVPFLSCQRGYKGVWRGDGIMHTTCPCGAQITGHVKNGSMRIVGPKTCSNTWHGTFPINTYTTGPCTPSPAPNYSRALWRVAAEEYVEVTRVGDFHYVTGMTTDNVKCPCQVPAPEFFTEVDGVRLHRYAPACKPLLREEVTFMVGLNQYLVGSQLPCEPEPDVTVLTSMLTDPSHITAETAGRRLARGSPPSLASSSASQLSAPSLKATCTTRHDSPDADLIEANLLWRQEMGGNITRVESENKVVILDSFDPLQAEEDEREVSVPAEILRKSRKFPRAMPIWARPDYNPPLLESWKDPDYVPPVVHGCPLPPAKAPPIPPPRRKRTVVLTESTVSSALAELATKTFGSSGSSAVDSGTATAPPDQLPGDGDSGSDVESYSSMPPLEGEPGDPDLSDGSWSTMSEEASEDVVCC

[2] = target: T1, Nonstructural protein 5A (Hepatitis C virus); assay: Inhibition of NS5A in HCV genotype 1b infected in HuH7 replicon cells assessed as decrease in viral replication after 3 days by RT-PCR method; format: cell-based; details: Hepatitis C virus subtype 1b
[3] = target: T1, Nonstructural protein 5A (Hepatitis C virus); assay: Inhibition of NS5A L31M mutant in HCV genotype 2b infected in HuH7 replicon cells assessed as decrease in viral replication after 3 days by RT-PCR method; format: cell-based; details: Hepatitis C virus subtype 2b
[4] = target: T1, Nonstructural protein 5A (Hepatitis C virus); assay: Inhibition of NS5A in HCV genotype 3a infected in HuH7 replicon cells assessed as decrease in viral replication after 3 days by RT-PCR method; format: cell-based; details: Hepatitis C virus subtype 3a
[5] = target: T1, Nonstructural protein 5A (Hepatitis C virus); assay: Inhibition of NS5A in HCV genotype 4a infected in HuH7 replicon cells assessed as decrease in viral replication after 3 days by RT-PCR method; format: cell-based; details: Hepatitis C virus subtype 4a
[6] = tested on: T2, Nonstructural protein 5A (Hepatitis C virus), Q5L478 [Y93H]; assay: Inhibition of NS5A Y93H mutant in HCV genotype 1a infected in HuH7 replicon cells assessed as decrease in viral replication after 3 days by RT-PCR method; format: cell-based; details: Hepatitis C virus subtype 1a
T2 sequence (whole entry): T1 sequence (whole entry) with Y93H

[7] = target: T1, Nonstructural protein 5A (Hepatitis C virus); assay: Inhibition of NS5A L31V mutant in HCV genotype 1a infected in HuH7 replicon cells assessed as decrease in viral replication after 3 days by RT-PCR method; format: cell-based; details: Hepatitis C virus subtype 1a
[8] = Half life in Wistar Han rat at 2 mg/kg, iv by LC/MS method; format: ADME, organism-based; details: in vivo
Outline: (§1)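 Male Wistar Han rats, two per group, dosed IV at 2 mg/kg in 60% PEG200. Plasma was obtained by centrifuging the blood, and compound concentrations were measured by LC/MS.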

[9] = Half life in Beagle dog at 1 mg/kg, iv by LC/MS method; format: ADME, organism-based, Canis lupus familiaris; details: in vivo
Outline: (§2)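 Beagle dogs, two animals per group, dosed IV at 1 mg/kg in 60% PEG200. Plasma was prepared from collected blood by centrifugation, and compound was quantified by LC/MS.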

[10] = Clearance in Wistar Han rat at 2 mg/kg, iv by LC/MS method; format: ADME, organism-based; details: in vivo; outline: as §1
[11] = Clearance in Beagle dog at 1 mg/kg, iv by LC/MS method; format: ADME, organism-based, Canis lupus familiaris; details: in vivo; outline: as §2
[12] = AUC in Wistar Han rat at 10 mg/kg, po by LC/MS method; format: ADME, organism-based; details: in vivo
Outline: (§3)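 Male Wistar Han rats, two per dosing group, dosed orally at 10 mg/kg in 10% TWEEN. Plasma was separated from collected blood by centrifugation and analysed by LC/MS.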

[13] = AUC in Beagle dog at 5 mg/kg, po by LC/MS method; format: ADME, organism-based, Canis lupus familiaris; details: in vivo
Outline: (§4)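 Beagle dogs, two animals per dosing group. Oral dose was given in 10% TWEEN. Blood was collected and spun to plasma, and plasma compound levels were measured by LC/MS.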

[14] = Cmax in Wistar Han rat at 10 mg/kg, po by LC/MS method; format: ADME, organism-based; parameters: dose 10 mg/kg, route oral; details: in vivo; outline: as §3
[15] = Cmax in Beagle dog at 5 mg/kg, po by LC/MS method; format: ADME, organism-based, Canis lupus familiaris; parameters: dose 5 mg/kg, route oral; details: in vivo; outline: as §4
[16] = Drug level in Wistar Han rat at 10 mg/kg, po measured at 24 hrs by LC/MS method; format: ADME, organism-based; details: in vivo, read-out: Drug uptake; outline: as §3
[17] = Drug level in Beagle dog at 5 mg/kg, po measured at 24 hrs by LC/MS method; format: ADME, organism-based, Canis lupus familiaris; details: in vivo, read-out: Drug uptake; outline: as §4
[18] = Oral bioavailability in Wistar Han rat at 10 mg/kg by LC/MS method; format: ADME, organism-based; details: in vivo; outline: as §3
[19] = Oral bioavailability in Beagle dog at 5 mg/kg by LC/MS method; format: ADME, organism-based, Canis lupus familiaris; details: in vivo; outline: as §4
[20] = Tmax in Wistar Han rat at 10 mg/kg, po by LC/MS method; format: ADME, organism-based; details: in vivo; outline: as §3
[21] = MRT in Wistar Han rat at 10 mg/kg, po by LC/MS method; format: ADME, organism-based; details: in vivo; outline: as §3
[22] = AUC in Wistar Han rat at 100 mg/kg, po by LC/MS method; format: ADME, organism-based; details: in vivo
Outline: (§5)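 Single rising oral dose study in fed male Wistar Han rats, dosed PO in 10% TWEEN at the indicated doses. Plasma was obtained by centrifuging the blood, and compound levels were determined by LC/MS.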

[23] = Cmax in Wistar Han rat at 100 mg/kg, po by LC/MS method; format: ADME, organism-based; parameters: dose 100 mg/kg, route oral; details: in vivo; outline: as §5
[24] = Drug level in Wistar Han rat at 100 mg/kg, po measured at 24 hrs by LC/MS method; format: ADME, organism-based; details: in vivo, read-out: Drug uptake; outline: as §5
[25] = Tmax in Wistar Han rat at 100 mg/kg, po by LC/MS method; format: ADME, organism-based; details: in vivo; outline: as §5
[26] = MRT in Wistar Han rat at 100 mg/kg, po by LC/MS method; format: ADME, organism-based; details: in vivo; outline: as §5
[27] = AUC in Wistar Han rat at 300 mg/kg, po by LC/MS method; format: ADME, organism-based; details: in vivo; outline: as §5
[28] = Cmax in Wistar Han rat at 300 mg/kg, po by LC/MS method; format: ADME, organism-based; parameters: dose 300 mg/kg, route oral; details: in vivo; outline: as §5
[29] = Drug level in Wistar Han rat at 300 mg/kg, po measured at 24 hrs by LC/MS method; format: ADME, organism-based; details: in vivo, read-out: Drug uptake; outline: as §5
[30] = Tmax in Wistar Han rat at 300 mg/kg, po by LC/MS method; format: ADME, organism-based; details: in vivo; outline: as §5
[31] = MRT in Wistar Han rat at 300 mg/kg, po by LC/MS method; format: ADME, organism-based; details: in vivo; outline: as §5
[32] = tested on: Hepatitis C virus subtype 1a; assay: Resistance ratio of EC90 for NS5A L31V mutant in HCV genotype 1a infected in HuH7 replicon cells to EC90 for NS5A in HCV genotype 1a infected in HuH7 replicon cells; format: cell-based
[33] = tested on: Hepatitis C virus subtype 1a; assay: Resistance ratio of EC90 for NS5A Y93H mutant in HCV genotype 1a infected in HuH7 replicon cells to EC90 for NS5A in HCV genotype 1a infected in HuH7 replicon cells; format: cell-based
[34] = Resistance ratio of EC90 for NS5A in HCV genotype 1b infected in HuH7 replicon cells to EC90 for NS5A in HCV genotype 1a infected in HuH7 replicon cells; format: cell-based
[35] = Resistance ratio of EC90 for NS5A L31M mutant in HCV genotype 2b infected in HuH7 replicon cells to EC90 for NS5A in HCV genotype 1a infected in HuH7 replicon cells; format: cell-based
[36] = Resistance ratio of EC90 for NS5A in HCV genotype 3a infected in HuH7 replicon cells to EC90 for NS5A in HCV genotype 1a infected in HuH7 replicon cells; format: cell-based
[37] = Resistance ratio of EC90 for NS5A in HCV genotype 4a infected in HuH7 replicon cells to EC90 for NS5A in HCV genotype 1a infected in HuH7 replicon cells; format: cell-based

SMILES	EC90 [1] [pM]	EC90 [2] [pM]	EC90 [3] [nM]	EC90 [4] [pM]	EC90 [5] [pM]	EC90 [6] [nM]	EC90 [7] [pM]	half-life [8] [min]	half-life [9] [min]	clearance [10] [mL/min/kg]	clearance [11] [mL/min/kg]	AUC [12] [µM·h]	Cmax [14] [nM]	bioavailability [18] [%]	Ratio [32]	Ratio [33]	Ratio [34]	Ratio [35]	Ratio [36]	Ratio [37]	other results
COC(=O)N[C@H](C(=O)N1CCC[C@H]1c1ncc(-c2cc(F)c3c(c2)O[C@@H](c2ccc(C4CC4)s2)n2c-3cc3cc(-c4cnc([C@@H]5CCCN5C(=O)[C@@H](NC(=O)OC)C5C[C@@H](C)O[C@@H](C)C5)[nH]4)ccc32)[nH]1)C(C)C (some centres undefined)	4	4	0.025	8	7	0.027	5	306	432	11	3	0.33 to 0.92	67 to 80	5.9	–	–	–	–	–	–	AUC [13]: 2.42 µM·h; Cmax [15]: 330 nM; concentration at 24 h [16]: 3 to 5 nM; concentration at 24 h [17]: 11 nM; bioavailability [19]: 8.5%; Tmax [20]: 4 h; MRT [21]: 9 h; AUC [22]: 1.95 µM·h; Cmax [23]: 220 nM; concentration at 24 h [24]: 27 nM; Tmax [25]: 2 h; MRT [26]: 17 h; AUC [27]: 4.08 µM·h; Cmax [28]: 390 nM; concentration at 24 h [29]: 40 nM; Tmax [30]: 6 h; MRT [31]: 11 h
COC(=O)N[C@H](C(=O)N1CCC[C@H]1c1ncc(-c2cc(F)c3c(c2)O[C@@H](c2ccc4c(c2)OCCC4)n2c-3cc3cc(-c4cnc([C@@H]5CCCN5C(=O)[C@@H](NC(=O)OC)C5CCOCC5)[nH]4)ccc32)[nH]1)C(C)C	4	6	0.019	8	7	0.035	5	192	–	11	–	0.13	32	0.8	< 10	< 10	< 10	< 10	< 10	< 10	–
COC(=O)N[C@H](C(=O)N1CCC[C@H]1c1ncc(-c2cc(F)c3c(c2)O[C@@H](c2ccc(C(F)(F)F)s2)n2c-3cc3cc(-c4cnc([C@@H]5CCCN5C(=O)[C@@H](NC(=O)OC)C5CCOCC5)[nH]4)ccc32)[nH]1)C(C)C	3	5	0.01	6	3	0.023	5	–	–	–	–	–	–	–	< 10	< 10	< 10	< 10	< 10	< 10	–
COC(=O)N[C@H](C(=O)N1CCC[C@H]1c1ncc(-c2cc(F)c3c(c2)O[C@@H](c2ccc(C4CC4)s2)n2c-3cc3cc(-c4cnc([C@@H]5CCCN5C(=O)[C@@H](NC(=O)OC)C5C[C@@H](C)O[C@H](C)C5)[nH]4)ccc32)[nH]1)C(C)C (some centres undefined)	4	4	0.012	7	7	0.015	4	216	678	11	2.6	0.31 to 0.93	50 to 119	6.3	–	–	–	–	–	–	AUC [13]: 5.05 µM·h; Cmax [15]: 640 nM; concentration at 24 h [16]: 1 to 4 nM; concentration at 24 h [17]: 87 nM; bioavailability [19]: 18.7%; Tmax [20]: 3 h; MRT [21]: 6 h; AUC [22]: 2.07 µM·h; Cmax [23]: 240 nM; concentration at 24 h [24]: 9 nM; Tmax [25]: 3 h; MRT [26]: 7.6 h; AUC [27]: 5.58 µM·h; Cmax [28]: 510 nM; concentration at 24 h [29]: 29 nM; Tmax [30]: 7 h; MRT [31]: 9.3 h
COC(=O)N[C@H](C(=O)N1CCC[C@H]1c1ncc(-c2cc(F)c3c(c2)O[C@@H](c2ccc4c(c2)CCCO4)n2c-3cc3cc(-c4cnc([C@@H]5CCCN5C(=O)[C@@H](NC(=O)OC)C5CCOCC5)[nH]4)ccc32)[nH]1)C(C)C	5	3	1.07	9	6	0.356	7	–	–	–	–	–	–	–	< 10	< 10	< 10	< 10	< 10	< 10	–
CCCc1ccc([C@@H]2Oc3cc(-c4cnc([C@@H]5CCCN5C(=O)[C@@H](NC(=O)OC)C(C)C)[nH]4)cc(F)c3-c3cc4cc(-c5cnc([C@@H]6CCCN6C(=O)[C@@H](NC(=O)OC)C6CCOCC6)[nH]5)ccc4n32)s1	2	6	0.012	5	2	0.009	3	–	–	–	–	–	–	–	< 10	< 10	< 10	< 10	< 10	< 10	–
